# Measurements reported in ChEMBL document CHEMBL2177003, “Development of target protein-selective degradation inducer for protein knockdown” (Bioorg Med Chem, 2011).
# Calls of active or inactive are those of the source. No cut-off for these calls is given here.
# Experiments:
# [1] = target: Baculoviral IAP repeat-containing protein 2 (Homo sapiens) (UniProt Q13490); assay: Induction of auto-degradation of Flag-tagged cIAP1 expressed in HT1080 cells at 0.1 to 10 uM by Western blot analysis; assay type: cell-based; details: HT-1080
# Outline: (§1)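 FLAG-tagged IAP-expressing HT1080 cells (1 × 10⁶), RPMI 1640 with 10% heat-inactivated FBS at 37 °C, 5% CO₂, treated for the stated period in medium with 10% FBS. SDS lysates equalized by BCA, resolved on 10–20% SDS–PAGE, PVDF, skim-milk block. Probed for CRABP-II, cIAP1, FLAG and β-actin with HRP secondaries, visualized by enhanced chemiluminescence.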
# HT-1080 [2] = assay: Induction of apoptosis in human HT1080 cells at 1 to 30 uM after 24 hrs by lactate dehydrogenase assay; assay type: functional, cell-based
# Outline: (§2)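 HT1080 cells seeded at 2 × 10⁴/well, grown 24 h at 37 °C, then exposed to compounds for 24 h with or without 30 μg/mL etoposide. LDH release measured with a non-radioactive cytotoxicity kit; lysis-buffer wells served as high control. Substrate 30 min at room temperature, stopped, A490 read. Means of triplicates.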
# HT-1080 [3] = assay: Induction of apoptosis in human HT1080 cells after 24 hrs by lactate dehydrogenase assay in presence of etoposide; assay type: functional, cell-based; outline: as §2
# HT-1080 [4] = assay: Induction of apoptosis in human HT1080 cells assessed as activation of caspase 3/7 at 30 uM after 24 hrs by fluorescence assay; assay type: functional, cell-based
# Outline: (§3)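 HT1080 cells seeded at 2 × 10⁴/well, grown 24 h, then compounds added for 24 h with or without 30 μg/mL etoposide. Caspase-3/7 homogeneous reagent added, 10 h at room temperature. Fluorescence read at ex 485/em 535 nm and expressed as fold change in caspase activity. Means of triplicates; ANOVA with Bonferroni-type multiple t test.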
# HT-1080 [5] = assay: Induction of apoptosis in human HT1080 cells assessed as activation of caspase 3/7 at 30 uM after 24 hrs by fluorescence assay in presence of etoposide; assay type: functional, cell-based; outline: as §3
# [6] = target: T1, Complex of retinoic acid binding (CRABPII) and inhibitor of apoptosis (cIAP1) proteins (Homo sapiens) (UniProt P29373+Q13490); assay: Binding affinity to Flag-tagged cIAP1/CRABP2 expressed in human HT1080 cells assessed as induction in CRABP-2 degradation after 12 hrs by Western blot analysis; assay type: cell-based; details: HT-1080; outline: as §1
# [7] = target: Baculoviral IAP repeat-containing protein 2 (Homo sapiens) (UniProt Q13490); assay: Induction of auto-degradation of Flag-tagged cIAP1 expressed in HT1080 cells at […] by Western blot analysis; assay type: cell-based; details: HT-1080
# IMR-32 [8] = assay: Induction of apoptosis in human IMR32 cells assessed as activation of caspase 3/7 at 30 uM after 24 hrs by fluorescence assay; assay type: functional, cell-based
# Outline: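 IMR-32 cells seeded at 2 × 10⁴/well, grown 24 h, then exposed to compounds for 24 h. Caspase-3/7 homogeneous reagent added, 0.5 h at room temperature. Fluorescence read at ex 485/em 535 nm and expressed as fold change over control. Means of triplicates; ANOVA with Bonferroni-type multiple t test.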
# IMR-32 [9] = assay: Inhibition of cell proliferation in human IMR32 cells at 1 to 30 uM after 72 hrs by Alamarblue assay; assay type: functional, cell-based
# Outline: (§4)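 Cells (IMR-32, HT1080 or MCF-7) seeded at 2 × 10⁴/well and grown 24 h at 37 °C. Compounds at various concentrations added for 0–72 h at 37 °C, 5% CO₂. AlamarBlue then added for 3 h at 37 °C. Fluorescence read at ex 540/em 590 nm and converted to percentage cell growth.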
# [10] = target: Baculoviral IAP repeat-containing protein 2 (Homo sapiens) (UniProt Q13490); assay: Induction of degradation of Flag-tagged cIAP1 expressed in HT1080 cells at […] by Western blot analysis in presence of MG132; assay type: cell-based; details: HT-1080
# [11] = target: Baculoviral IAP repeat-containing protein 2 (Homo sapiens) (UniProt Q13490); assay: Inhibition of MeBS-induced degradation of Flag-tagged cIAP1 expressed in HT1080 cells at 100 to 1000 uM by Western blot analysis; assay type: cell-based; details: HT-1080
# XIAP (Homo sapiens) = assay: Binding affinity to Flag-tagged XIAP expressed in HT1080 cells assessed as degradation of XIAP at 0.1 to 10 uM after 6 hrs by Western blot analysis; details: HT-1080
# [12] = target: T1, Complex of retinoic acid binding (CRABPII) and inhibitor of apoptosis (cIAP1) proteins (Homo sapiens); assay: Binding affinity to Flag-tagged cIAP1/CRABP2 expressed in human HT1080 cells assessed as induction in CRABP-2 degradation at 0.1 to 10 uM after 6 hrs by Western blot analysis; assay type: cell-based; details: HT-1080; outline: as §1
# [13] = target: T1, Complex of retinoic acid binding (CRABPII) and inhibitor of apoptosis (cIAP1) proteins (Homo sapiens); assay: Binding affinity to Flag-tagged cIAP1/CRABP2 expressed in human HT1080 cells assessed as induction in cIAP1 degradation at 0.1 to 10 uM after 6 hrs by Western blot analysis; assay type: cell-based; details: HT-1080; outline: as §1
# [14] = target: T1, Complex of retinoic acid binding (CRABPII) and inhibitor of apoptosis (cIAP1) proteins (Homo sapiens); assay: Binding affinity to Flag-tagged cIAP1/CRABP2 expressed in human HT1080 cells assessed as formation of ternary complex by GST-pull down assay; assay type: cell-based; details: HT-1080
# MCF7 = assay: Inhibition of cell proliferation in human MCF7 cells at 1 to 30 uM after 72 hrs by Alamar blue assay; assay type: functional, cell-based; outline: as §4
# HT-1080 [15] = assay: Inhibition of cell proliferation in human HT1080 cells at 1 to 30 uM after 72 hrs by Alamar blue assay; assay type: functional, cell-based; outline: as §4
# [16] = target: T1, Complex of retinoic acid binding (CRABPII) and inhibitor of apoptosis (cIAP1) proteins (Homo sapiens); assay: Binding affinity to Flag-tagged cIAP1/CRABP2 expressed in human IMR32 cells assessed as reduction in MycN level at 1 to 10 uM after 48 hrs by Western blot analysis; assay type: cell-based; details: IMR-32
# IMR-32 [17] = assay: Inhibition of cell proliferation in human IMR32 cells after 72 hrs by Alamarblue assay; assay type: functional, cell-based; outline: as §4
# [18] = target: T1, Complex of retinoic acid binding (CRABPII) and inhibitor of apoptosis (cIAP1) proteins (Homo sapiens); assay: Binding affinity to Flag-tagged cIAP1/CRABP2 expressed in human HT1080 cells assessed as reduction in CRABP2 level at 0.1 uM to 1 uM after 6 hrs by Western blot analysis; assay type: cell-based; details: HT-1080; outline: as §1
# [19] = target: T1, Complex of retinoic acid binding (CRABPII) and inhibitor of apoptosis (cIAP1) proteins (Homo sapiens); assay: Binding affinity to Flag-tagged cIAP1/CRABP2 expressed in human MCF7 cells assessed as reduction in CRABP2 level at 0.1 uM to 1 uM after 6 hrs by Western blot analysis; assay type: cell-based
# [20] = target: T1, Complex of retinoic acid binding (CRABPII) and inhibitor of apoptosis (cIAP1) proteins (Homo sapiens); assay: Binding affinity to Flag-tagged cIAP1/CRABP2 expressed in human HT1080 cells assessed as induction in CRABP-2 degradation after 48 hrs by Western blot analysis; assay type: cell-based; details: HT-1080; outline: as §1
# [21] = target: T1, Complex of retinoic acid binding (CRABPII) and inhibitor of apoptosis (cIAP1) proteins (Homo sapiens); assay: Binding affinity to Flag-tagged cIAP1/CRABP2 expressed in human HT1080 cells assessed as induction in CRABP-2 degradation after 6 hrs by Western blot analysis; assay type: cell-based; details: HT-1080; outline: as §1
# [22] = target: T1, Complex of retinoic acid binding (CRABPII) and inhibitor of apoptosis (cIAP1) proteins (Homo sapiens); assay: Binding affinity to Flag-tagged cIAP1/CRABP2 expressed in human HT1080 cells assessed as induction in cIAP1 degradation at 30 uM after 6 hrs by Western blot analysis; assay type: cell-based; details: HT-1080; outline: as §1
# [23] = target: T1, Complex of retinoic acid binding (CRABPII) and inhibitor of apoptosis (cIAP1) proteins (Homo sapiens); assay: Binding affinity to Flag-tagged cIAP1/CRABP2 expressed in human HT1080 cells assessed as induction in CRABP-2 degradation at 1 uM after 6 hrs by Western blot analysis in presence of proteasome inhibitor lactacystin; assay type: cell-based; details: HT-1080
# Outline: (§5)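 HT1080 cells expressing FLAG-tagged cIAP1 were pretreated with proteasome inhibitor (MG132 or lactacystin), then given 1 μM degrader for 6 h. CRABP-II read by Western blot: SDS lysates equalized by BCA, 10–20% SDS–PAGE, PVDF, ECL.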
# [24] = target: T1, Complex of retinoic acid binding (CRABPII) and inhibitor of apoptosis (cIAP1) proteins (Homo sapiens); assay: Binding affinity to Flag-tagged cIAP1/CRABP2 expressed in human HT1080 cells assessed as induction in CRABP-2 degradation at 1 uM after 6 hrs by Western blot analysis in presence of proteasome inhibitor MG132; assay type: cell-based; details: HT-1080; outline: as §5
# [25] = target: T1, Complex of retinoic acid binding (CRABPII) and inhibitor of apoptosis (cIAP1) proteins (Homo sapiens); assay: Binding affinity to Flag-tagged cIAP1/CRABP2 expressed in human HT1080 cells assessed as induction in CRABP-2 degradation at 1 uM after 6 hrs by Western blot analysis; assay type: cell-based; details: HT-1080; outline: as §1
# [26] = target: T1, Complex of retinoic acid binding (CRABPII) and inhibitor of apoptosis (cIAP1) proteins (Homo sapiens); assay: Binding affinity to Flag-tagged cIAP1/CRABP2 expressed in human HT1080 cells assessed as induction in CRABP-2 degradation at 1 uM after 6 hrs by Western blot analysis in presence of MeBS; assay type: cell-based; details: HT-1080
# HT-1080 [27] = assay: Induction of apoptosis in human HT1080 cells at 1 to 30 uM after 24 hrs by lactate dehydrogenase assay in presence of etoposide; assay type: functional, cell-based; outline: as §2
# [28] = target: T1, Complex of retinoic acid binding (CRABPII) and inhibitor of apoptosis (cIAP1) proteins (Homo sapiens); assay: Binding affinity to Flag-tagged cIAP1/CRABP2 expressed in human IMR32 cells assessed as reduction in CRABP-2 level at 1 to 10 uM after 24 hrs by Western blot analysis; details: IMR-32
# Sequence of Baculoviral IAP repeat-containing protein 2 (Homo sapiens) (Q13490 whole entry): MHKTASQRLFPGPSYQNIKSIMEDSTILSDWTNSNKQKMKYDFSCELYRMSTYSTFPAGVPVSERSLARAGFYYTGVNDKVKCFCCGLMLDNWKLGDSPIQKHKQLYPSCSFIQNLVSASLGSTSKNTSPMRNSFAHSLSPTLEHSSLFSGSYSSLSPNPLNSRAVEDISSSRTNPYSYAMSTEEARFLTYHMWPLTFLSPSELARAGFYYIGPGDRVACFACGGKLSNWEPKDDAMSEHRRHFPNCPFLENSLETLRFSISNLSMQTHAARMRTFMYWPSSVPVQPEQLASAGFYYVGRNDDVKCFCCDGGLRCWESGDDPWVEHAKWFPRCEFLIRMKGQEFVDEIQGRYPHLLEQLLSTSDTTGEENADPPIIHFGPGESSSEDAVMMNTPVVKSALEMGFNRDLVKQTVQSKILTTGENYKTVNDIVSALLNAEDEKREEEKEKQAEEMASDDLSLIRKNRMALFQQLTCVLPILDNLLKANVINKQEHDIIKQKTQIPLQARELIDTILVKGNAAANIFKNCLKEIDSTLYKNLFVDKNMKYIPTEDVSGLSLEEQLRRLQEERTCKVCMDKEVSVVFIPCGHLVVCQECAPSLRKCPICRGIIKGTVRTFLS
Activity [1],Activity [13],Activity [14],SMILES,Activity (HT-1080 [2]),Activity (HT-1080 [3]),Activity (HT-1080 [4]),Activity (HT-1080 [5]),Activity (IMR-32 [8]),inhibition (IMR-32 [9]),other results
inactive,,,CNC(=O)[C@H](CC(C)C)NC(=O)CCCc1ccccc1,,,,,,,
,,,CC1=C(/C=C/C(C)=C/C=C/C(C)=C/C(=O)O)C(C)(C)CC/C1=N\OCC(=O)NCCOCCOCCOC(=O)[C@H](CC(C)C)NC(=O)[C@@H](O)[C@H](N)Cc1ccccc1,inactive,Dose-dependent effect,inactive,Active,,,Activity [6]: Active
inactive,,,CNC(=O)[C@H](CC(C)C)NC(=O)[C@@H](O)[C@H](N)Cc1ccccc1,,,,,inactive,inactive,Activity [7]: inactive; Activity [10]: inactive; inhibition [11]: Active; Activity (XIAP (Homo sapiens)): inactive
,inactive,inactive,CC1=C(/C=C/C(C)=C/C=C/C(C)=C/C(=O)O)C(C)(C)CC/C1=N\OCC(=O)NCCOCCOCCNC(=O)[C@H](CC(C)C)NC(=O)CCCc1ccccc1,,,,,,,Activity [12]: inactive
,inactive,Active,CC1=C(/C=C/C(C)=C/C=C/C(C)=C/C(=O)O)C(C)(C)CC/C1=N\OCC(=O)NCCOCCOCCNC(=O)[C@H](CC(C)C)NC(=O)[C@@H](O)[C@H](N)Cc1ccccc1,,,inactive,inactive,Active,,Activity (MCF7): inactive; Activity (HT-1080 [15]): inactive; Activity [16]: Active; inhibition (IMR-32 [17]): Dose-dependent effect; Activity [18]: Active; Activity [19]: Active; Activity [20]: Active; Activity [21]: Dose-dependent effect; Activity [22]: inactive; Activity [23]: inactive; Activity [24]: inactive; Activity [25]: Active; Activity [26]: inactive; Activity (HT-1080 [27]): inactive; Activity [28]: Active
,,,COC(=O)[C@H](CC(C)C)NC(=O)[C@@H](O)[C@H](N)Cc1ccccc1,inactive,Dose-dependent effect,inactive,Active,inactive,inactive,
